# Experimental data published in ChEMBL document CHEMBL4354843, “Structure-Based Design of a Potent and Selective Covalent Inhibitor for SRC Kinase That Targets a P-Loop Cysteine” (J Med Chem, 2020).
# Tests used:
# [1] = target: 5'-AMP-activated protein kinase catalytic subunit alpha-2 (Homo sapiens) (UniProt P54646); test: Binding affinity to wild-type human partial length AMPK alpha2 (M1 to E306 residues) expressed in bacterial expression system assessed as residual binding level at 1 uM by Kinomescan method relative to control
# [2] = target: Mitogen-activated protein kinase 3 (Homo sapiens) (UniProt P27361); test: Binding affinity to wild-type human full length ERK1 (M1 to P379 residues) expressed in bacterial expression system assessed as residual binding level at 1 uM by Kinomescan method relative to control
# Summary of the method: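 Active-site-directed KinomeScan competition binding panel covering 468 kinases, compound tested at 1 μM. Each readout is the kinase signal remaining with compound, expressed as a percentage of the DMSO control. […]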
# [3] = target: Serine/threonine-protein kinase SIK1 (Homo sapiens) (UniProt P57059); test: Binding affinity to wild-type human partial length SIK (M1 to Y304 residues) expressed in bacterial expression system assessed as residual binding level at 1 uM by Kinomescan method relative to control
# Summary of the method: (§1)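 Active site-directed competition binding panel (KinomeScan, 468 kinases). Test compound at 1 μM. Read-out is kinase binding remaining versus DMSO control, expressed as percent of control. Scores above 35% are treated as weak binding.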
# [4] = target: Serine/threonine-protein kinase PAK 4 (Homo sapiens) (UniProt O96013); test: Binding affinity to wild-type human partial length PAK4 (Q144 to R438 residues) expressed in bacterial expression system assessed as residual binding level at 1 uM by Kinomescan method relative to control
# [5] = target: Cyclin-dependent kinase 15 (Homo sapiens) (UniProt Q96Q40); test: Binding affinity to wild-type human full length PFTAIRE2 (M1 to W384 residues) expressed in bacterial expression system assessed as residual binding level at 1 uM by Kinomescan method relative to control
# Summary of the method: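 Active-site-directed competition binding panel (KinomeScan) covering 468 kinases. Test agent was screened at 1 μM. The read-out is the remaining kinase signal expressed relative to a DMSO control. Scores above 35%, taken as weak binding, were not reported.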
# [6] = tested on: NCI-H1975; test: Antiproliferative activity against human NCI-H1975 cells assessed as reduction in cell viability incubated for 72 hrs by cell-titer glo assay; settings: NCI-H1975, 72 h
# [7] = target: Serine/threonine-protein kinase Sgk3 (Homo sapiens) (UniProt Q96BR1); test: Binding affinity to wild-type human partial length SGK3 (M119 to L496 residues) expressed in mammalian expression system assessed as residual binding level at 1 uM by Kinomescan method relative to control; summary of the method: as §1
# [8] = target: Cyclin-dependent kinase 16 (Homo sapiens) (UniProt Q00536); test: Binding affinity to wild-type human partial length PCTK1 (G160 to A474 residues) expressed in mammalian expression system assessed as residual binding level at 1 uM by Kinomescan method relative to control
# [9] = target: Homeodomain-interacting protein kinase 2 (Homo sapiens) (UniProt Q9H2X6); test: Binding affinity to wild-type human partial length HIPK2 (M153 to S564 residues) expressed in mammalian expression system assessed as residual binding level at 1 uM by Kinomescan method relative to control
# [10] = target: Myosin-IIIb (Homo sapiens) (UniProt Q8WXR4); test: Binding affinity to wild-type human partial length MYO3B (M1 to D357 residues) expressed in bacterial expression system assessed as residual binding level at 1 uM by Kinomescan method relative to control
# [11] = tested on: Phosphatidylinositol 4,5-bisphosphate 3-kinase catalytic subunit alpha isoform (Homo sapiens), P42336 [Q546K]; test: Binding affinity to human partial length PIK3CA Q546K mutant (R108 to N1068 residues) expressed in mammalian expression system assessed as residual binding level at 1 uM by Kinomescan method relative to control
# Summary of the method: (§2)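 KinomeScan active site-directed competition binding panel (468 kinases), compound tested at 1 μM. Result expressed as remaining kinase signal versus DMSO control (percent of control).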
# [12] = tested on: Leucine-rich repeat serine/threonine-protein kinase 2 (Homo sapiens), Q5S007 [G2019S]; test: Binding affinity to human partial length LRRK2 G2019S mutant (H970 to E2527 residues) expressed in mammalian expression system assessed as residual binding level at 1 uM by Kinomescan method relative to control; summary of the method: as §2
# [13] = target: Serine/threonine-protein kinase 24 (Homo sapiens) (UniProt Q9Y6E0); test: Binding affinity to wild-type human partial length MST3 (A30 to S311 residues) expressed in bacterial expression system assessed as residual binding level at 1 uM by Kinomescan method relative to control
# [14] = target: Calcium/calmodulin-dependent protein kinase type 1D (Homo sapiens) (UniProt Q8IU85); test: Binding affinity to wild-type human partial length CAMK1D (M1 to K299 residues) expressed in bacterial expression system assessed as residual binding level at 1 uM by Kinomescan method relative to control
# [15] = target: Serine/threonine-protein kinase Sgk1 (Homo sapiens) (UniProt O00141); test: Binding affinity to wild-type human partial length SGK (I60 to L431 residues) expressed in mammalian expression system assessed as residual binding level at 1 uM by Kinomescan method relative to control
# [16] = target: Tyrosine-protein kinase JAK2 (Homo sapiens) (UniProt O60674); test: Binding affinity to wild-type human partial length JAK2 JH1 catalytic domain (A829 to G1132 residues) expressed in mammalian expression system assessed as residual binding level at 1 uM by Kinomescan method relative to control
# Summary of the method: (§3)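 Active-site-directed competition binding panel of 468 kinases (KinomeScan), compound at 1 μM. The read-out is kinase remaining bound, given as a percentage of the DMSO control. […]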
# [17] = target: Serine/threonine-protein kinase D1 (Homo sapiens) (UniProt Q15139); test: Binding affinity to wild-type human partial length PRKD1 (G551 to E870 residues) expressed in bacterial expression system assessed as residual binding level at 1 uM by Kinomescan method relative to control
# [18] = tested on: Phosphatidylinositol 4,5-bisphosphate 3-kinase catalytic subunit alpha isoform (Homo sapiens), P42336 [E545K]; test: Binding affinity to human partial length PIK3CA E545K mutant (R108 to N1068 residues) expressed in mammalian expression system assessed as residual binding level at 1 uM by Kinomescan method relative to control; summary of the method: as §2
# [19] = target: Serine/threonine-protein kinase SIK3 (Homo sapiens) (UniProt Q9Y2K2); test: Binding affinity to wild-type human partial length QSK (A90 to L395 residues) expressed in mammalian expression system assessed as residual binding level at 1 uM by Kinomescan method relative to control; summary of the method: as §3
# [20] = target: MAP kinase-interacting serine/threonine-protein kinase 2 (Homo sapiens) (UniProt Q9HBH9); test: Binding affinity to wild-type human partial length MKNK2 (G63 to S388 residues) expressed in mammalian expression system assessed as residual binding level at 1 uM by Kinomescan method relative to control; summary of the method: as §3
# [21] = target: Mitogen-activated protein kinase kinase kinase kinase 4 (Homo sapiens) (UniProt O95819); test: Binding affinity to wild-type human partial length MAP4K4 (M1 to R310 residues) expressed in bacterial expression system assessed as residual binding level at 1 uM by Kinomescan method relative to control
# Serine/threonine-protein kinase SIK3 (Homo sapiens), sequence (Q9Y2K2 whole entry, looked up, the tested form may be a part): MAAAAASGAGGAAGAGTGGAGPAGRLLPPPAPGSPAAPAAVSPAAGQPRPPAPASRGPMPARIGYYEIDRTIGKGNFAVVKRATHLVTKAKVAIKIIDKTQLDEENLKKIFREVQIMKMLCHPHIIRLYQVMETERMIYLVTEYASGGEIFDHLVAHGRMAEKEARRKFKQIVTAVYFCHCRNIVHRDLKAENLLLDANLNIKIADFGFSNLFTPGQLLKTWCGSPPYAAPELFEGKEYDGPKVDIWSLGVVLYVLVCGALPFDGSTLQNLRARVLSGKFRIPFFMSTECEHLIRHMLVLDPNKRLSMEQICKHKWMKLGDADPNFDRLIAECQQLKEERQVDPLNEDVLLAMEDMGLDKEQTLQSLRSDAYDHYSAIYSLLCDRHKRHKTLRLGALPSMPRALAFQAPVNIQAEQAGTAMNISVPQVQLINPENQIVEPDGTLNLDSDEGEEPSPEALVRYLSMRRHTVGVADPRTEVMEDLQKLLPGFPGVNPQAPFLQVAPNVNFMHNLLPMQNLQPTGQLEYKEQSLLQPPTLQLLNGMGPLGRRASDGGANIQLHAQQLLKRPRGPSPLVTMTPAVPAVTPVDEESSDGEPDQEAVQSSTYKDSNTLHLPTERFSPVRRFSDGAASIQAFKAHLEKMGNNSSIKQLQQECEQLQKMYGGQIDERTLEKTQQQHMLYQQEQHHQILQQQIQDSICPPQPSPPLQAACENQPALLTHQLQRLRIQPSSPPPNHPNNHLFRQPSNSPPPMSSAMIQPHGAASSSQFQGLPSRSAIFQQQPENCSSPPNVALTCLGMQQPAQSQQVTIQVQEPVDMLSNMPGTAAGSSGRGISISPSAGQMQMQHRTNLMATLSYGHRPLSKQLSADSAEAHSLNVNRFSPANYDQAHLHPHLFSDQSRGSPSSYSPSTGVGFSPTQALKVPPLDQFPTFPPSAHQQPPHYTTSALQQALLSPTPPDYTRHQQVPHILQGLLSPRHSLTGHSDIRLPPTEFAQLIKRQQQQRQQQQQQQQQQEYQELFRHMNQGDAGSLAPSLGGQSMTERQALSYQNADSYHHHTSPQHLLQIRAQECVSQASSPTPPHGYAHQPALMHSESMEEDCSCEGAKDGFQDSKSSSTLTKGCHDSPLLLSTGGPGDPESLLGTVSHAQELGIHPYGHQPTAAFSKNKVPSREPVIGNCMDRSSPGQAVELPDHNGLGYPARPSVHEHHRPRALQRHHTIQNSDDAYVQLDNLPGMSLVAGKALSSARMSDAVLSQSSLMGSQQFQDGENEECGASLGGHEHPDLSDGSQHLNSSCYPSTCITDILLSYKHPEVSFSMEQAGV
# Leucine-rich repeat serine/threonine-protein kinase 2 (Homo sapiens), Q5S007 [G2019S], sequence (Q5S007 whole entry G2019S, the tested form may be a part): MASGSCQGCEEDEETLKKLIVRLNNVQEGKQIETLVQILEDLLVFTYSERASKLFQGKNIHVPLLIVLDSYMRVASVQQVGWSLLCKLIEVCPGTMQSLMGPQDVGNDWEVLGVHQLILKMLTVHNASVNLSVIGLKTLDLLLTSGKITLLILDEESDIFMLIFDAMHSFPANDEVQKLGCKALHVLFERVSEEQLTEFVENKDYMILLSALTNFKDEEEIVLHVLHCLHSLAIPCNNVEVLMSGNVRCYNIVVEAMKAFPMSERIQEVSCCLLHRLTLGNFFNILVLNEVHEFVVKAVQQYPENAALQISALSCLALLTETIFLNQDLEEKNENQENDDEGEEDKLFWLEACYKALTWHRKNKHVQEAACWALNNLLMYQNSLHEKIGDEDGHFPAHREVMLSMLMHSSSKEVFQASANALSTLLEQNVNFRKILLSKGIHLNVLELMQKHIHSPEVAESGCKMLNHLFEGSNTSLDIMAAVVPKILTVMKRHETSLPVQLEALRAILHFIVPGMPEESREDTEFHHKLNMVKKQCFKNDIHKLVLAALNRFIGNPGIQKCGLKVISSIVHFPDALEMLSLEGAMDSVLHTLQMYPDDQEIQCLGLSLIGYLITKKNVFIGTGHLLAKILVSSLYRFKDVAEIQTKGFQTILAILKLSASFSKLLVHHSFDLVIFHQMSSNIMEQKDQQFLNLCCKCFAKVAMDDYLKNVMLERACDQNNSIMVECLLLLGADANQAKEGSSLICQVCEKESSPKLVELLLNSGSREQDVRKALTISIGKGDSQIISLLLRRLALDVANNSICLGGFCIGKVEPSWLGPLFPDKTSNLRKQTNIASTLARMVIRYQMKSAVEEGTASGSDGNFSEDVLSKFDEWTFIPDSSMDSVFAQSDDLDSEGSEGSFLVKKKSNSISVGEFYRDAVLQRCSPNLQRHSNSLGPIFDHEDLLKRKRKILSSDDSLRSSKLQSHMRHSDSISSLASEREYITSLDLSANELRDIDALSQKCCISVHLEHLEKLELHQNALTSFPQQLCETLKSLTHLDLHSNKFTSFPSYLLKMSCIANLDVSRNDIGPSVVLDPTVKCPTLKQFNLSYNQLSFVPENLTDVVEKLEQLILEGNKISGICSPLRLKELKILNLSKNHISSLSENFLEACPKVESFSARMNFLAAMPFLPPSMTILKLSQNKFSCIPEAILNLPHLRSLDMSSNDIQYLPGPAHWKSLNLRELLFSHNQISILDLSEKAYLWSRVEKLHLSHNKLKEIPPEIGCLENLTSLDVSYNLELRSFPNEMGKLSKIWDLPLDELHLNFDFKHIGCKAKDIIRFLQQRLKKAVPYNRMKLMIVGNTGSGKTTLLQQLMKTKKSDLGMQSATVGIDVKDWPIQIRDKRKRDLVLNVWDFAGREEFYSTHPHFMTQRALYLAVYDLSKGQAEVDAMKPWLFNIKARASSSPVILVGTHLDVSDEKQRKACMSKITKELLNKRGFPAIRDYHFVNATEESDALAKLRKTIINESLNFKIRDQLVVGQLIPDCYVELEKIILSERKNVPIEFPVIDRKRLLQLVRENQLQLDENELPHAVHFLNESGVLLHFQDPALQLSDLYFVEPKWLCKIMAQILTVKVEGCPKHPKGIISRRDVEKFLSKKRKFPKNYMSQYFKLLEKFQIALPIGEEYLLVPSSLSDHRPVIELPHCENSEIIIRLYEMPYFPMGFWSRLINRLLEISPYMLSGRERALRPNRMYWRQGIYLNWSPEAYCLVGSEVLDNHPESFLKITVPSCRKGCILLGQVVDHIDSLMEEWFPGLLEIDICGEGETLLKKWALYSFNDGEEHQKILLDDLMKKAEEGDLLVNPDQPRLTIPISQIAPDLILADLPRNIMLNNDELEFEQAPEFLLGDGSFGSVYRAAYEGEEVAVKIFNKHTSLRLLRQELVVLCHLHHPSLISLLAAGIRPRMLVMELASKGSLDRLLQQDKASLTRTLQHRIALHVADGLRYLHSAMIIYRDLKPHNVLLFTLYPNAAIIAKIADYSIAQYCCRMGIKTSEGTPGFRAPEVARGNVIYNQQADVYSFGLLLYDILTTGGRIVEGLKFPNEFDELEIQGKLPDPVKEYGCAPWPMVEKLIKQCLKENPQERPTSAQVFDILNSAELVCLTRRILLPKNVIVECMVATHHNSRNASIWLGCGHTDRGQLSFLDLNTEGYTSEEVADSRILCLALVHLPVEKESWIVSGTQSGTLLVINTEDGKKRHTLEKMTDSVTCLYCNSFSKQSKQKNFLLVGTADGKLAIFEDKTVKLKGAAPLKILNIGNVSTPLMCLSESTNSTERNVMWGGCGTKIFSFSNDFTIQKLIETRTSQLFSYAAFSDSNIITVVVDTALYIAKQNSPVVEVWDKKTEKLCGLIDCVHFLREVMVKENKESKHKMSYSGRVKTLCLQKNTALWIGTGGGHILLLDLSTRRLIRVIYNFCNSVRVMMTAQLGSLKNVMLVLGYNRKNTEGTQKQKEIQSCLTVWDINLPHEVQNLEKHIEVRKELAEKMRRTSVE
# Cyclin-dependent kinase 15 (Homo sapiens), sequence (Q96Q40 whole entry, the tested form may be a part): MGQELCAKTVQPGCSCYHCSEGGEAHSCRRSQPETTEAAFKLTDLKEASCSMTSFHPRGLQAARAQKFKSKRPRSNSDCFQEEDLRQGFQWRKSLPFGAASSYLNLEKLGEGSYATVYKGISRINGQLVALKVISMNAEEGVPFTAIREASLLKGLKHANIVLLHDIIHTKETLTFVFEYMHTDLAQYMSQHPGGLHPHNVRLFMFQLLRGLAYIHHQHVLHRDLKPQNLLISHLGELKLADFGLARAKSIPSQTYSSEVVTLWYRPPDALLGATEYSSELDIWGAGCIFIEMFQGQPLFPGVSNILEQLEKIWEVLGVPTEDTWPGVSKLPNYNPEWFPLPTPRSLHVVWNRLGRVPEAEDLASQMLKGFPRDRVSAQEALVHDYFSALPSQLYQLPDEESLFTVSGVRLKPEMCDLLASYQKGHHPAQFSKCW
# Calcium/calmodulin-dependent protein kinase type 1D (Homo sapiens), sequence (Q8IU85 whole entry, looked up, the tested form may be a part): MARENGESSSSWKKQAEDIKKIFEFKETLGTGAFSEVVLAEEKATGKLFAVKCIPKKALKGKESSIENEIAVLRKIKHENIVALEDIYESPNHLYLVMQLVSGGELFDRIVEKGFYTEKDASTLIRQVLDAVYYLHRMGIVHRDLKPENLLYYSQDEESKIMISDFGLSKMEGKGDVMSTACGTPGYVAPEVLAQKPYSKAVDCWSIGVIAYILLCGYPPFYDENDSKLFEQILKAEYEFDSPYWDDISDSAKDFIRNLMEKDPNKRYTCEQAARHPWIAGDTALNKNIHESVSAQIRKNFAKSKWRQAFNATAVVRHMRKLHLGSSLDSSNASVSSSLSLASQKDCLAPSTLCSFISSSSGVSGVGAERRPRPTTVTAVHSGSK
# Serine/threonine-protein kinase 24 (Homo sapiens), sequence (Q9Y6E0 whole entry, looked up, the tested form may be a part): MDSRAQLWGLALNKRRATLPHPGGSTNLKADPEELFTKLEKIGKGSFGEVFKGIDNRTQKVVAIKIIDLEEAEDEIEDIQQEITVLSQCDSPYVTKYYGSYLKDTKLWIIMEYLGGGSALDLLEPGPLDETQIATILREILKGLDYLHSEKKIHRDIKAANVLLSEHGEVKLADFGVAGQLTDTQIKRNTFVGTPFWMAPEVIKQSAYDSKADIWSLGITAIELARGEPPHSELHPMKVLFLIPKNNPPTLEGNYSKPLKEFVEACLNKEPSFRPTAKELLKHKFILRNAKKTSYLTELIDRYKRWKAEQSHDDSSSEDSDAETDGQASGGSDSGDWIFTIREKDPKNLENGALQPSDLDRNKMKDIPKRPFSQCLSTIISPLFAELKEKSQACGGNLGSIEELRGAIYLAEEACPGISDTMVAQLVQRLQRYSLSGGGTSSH
smiles,measurement,setting,value
C=CC(=O)Nc1ccccc1Nc1nc(Nc2ccc(N3CCN(C)CC3)cc2)ncc1C(=O)Nc1c(C)cccc1Cl,Activity,[1],100%
same,Activity,[2],100%
same,Activity,[3],1%
same,Activity,[4],100%
same,Activity,[5],100%
same,IC50,[6],300 nM
same,Activity,[7],86%
same,Activity,[8],100%
same,Activity,[9],100%
same,Activity,[10],91%
same,Activity,[11],100%
same,Activity,[12],100%
same,Activity,[13],100%
same,Activity,[14],100%
same,Activity,[15],95%
same,Activity,[16],90%
same,Activity,[17],100%
same,Activity,[18],79%
same,Activity,[19],69%
same,Activity,[20],97%
same,Activity,[21],100%
